We go through eight molecules from ChEMBL document CHEMBL4732030, “Aloe-emodin derived azoles as a new structural type of potential antibacterial agents: design, synthesis, and evaluation of the action on membrane, DNA, and MRSA DNA isomerase” (RSC Med Chem, 2021).

Common to all, as to format: functional
For assay [1], the system named is Escherichia coli. The assay can be described thus: Antibacterial activity against Escherichia coli ATCC 25922 assessed as inhibition of bacterial growth after 24 hrs by microbroth dilution method. Put shortly: (§1)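 Bacterial inoculum set to 1×10^5 CFU with sterile saline. Test agents and reference drugs, from DMSO stocks, diluted in Mueller-Hinton broth to 512, 256, 128, 64, 32, 16, 8, 4, 2, 1 and 0.5 µg/mL. Inoculated dilutions incubated 37 °C for 24 h.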
On the technique in general: Broth dilution looks for growth in wells or tubes with falling amounts of substance.

Assay [2] deals with Staphylococcus aureus. The assay can be described thus: Antibacterial activity against methicillin resistant Staphylococcus aureus assessed as inhibition of bacterial growth after 24 hrs by microbroth dilution method. An outline of the steps:
(§2)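 Inoculum adjusted in sterile saline to 1×10^5 CFU. Compounds dissolved in DMSO as stock, then diluted in Mueller-Hinton broth as a two-fold series from 512 to 0.5 µg/mL (11 levels). Inoculated dilutions incubated at 37 °C for 24 h, and the MIC recorded.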

For assay [3], the system named is Pseudomonas aeruginosa. The assay can be described thus: Antibacterial activity against Pseudomonas aeruginosa assessed as inhibition of bacterial growth after 24 hrs by microbroth dilution method. An outline of the steps: as §1
Assay [4] has as its system Staphylococcus aureus. The assay can be described thus: Antibacterial activity against Staphylococcus aureus assessed as inhibition of bacterial growth after 24 hrs by microbroth dilution method. An outline of the steps:
as §1

For assay [5], the system named is Escherichia coli. The assay can be described thus: Antibacterial activity against Escherichia coli assessed as inhibition of bacterial growth after 24 hrs by microbroth dilution method. Put shortly:
as §1

For assay [6], the system named is Acinetobacter baumannii. The assay can be described thus: Antibacterial activity against Acinetobacter baumannii assessed as inhibition of bacterial growth after 24 hrs by microbroth dilution method. Put shortly:
as §1

Assay [7] concerns Staphylococcus aureus. The assay can be described thus: Antibacterial activity against Staphylococcus aureus ATCC 25923 assessed as inhibition of bacterial growth after 24 hrs by microbroth dilution method. Put shortly: as §1
Assay [8] relates to Enterococcus faecalis. The assay can be described thus: Antibacterial activity against Enterococcus faecalis assessed as inhibition of bacterial growth after 24 hrs by microbroth dilution method. Put shortly: as §1
In assay [9] the test system is Pseudomonas aeruginosa. The assay can be described thus: Antibacterial activity against Pseudomonas aeruginosa ATCC 27853 assessed as inhibition of bacterial growth after 24 hrs by microbroth dilution method. An outline of the steps:
as §1

Assay [10] relates to Staphylococcus aureus. The assay can be described thus: Antibacterial activity against Staphylococcus aureus ATCC 29213 assessed as inhibition of bacterial growth after 24 hrs by microbroth dilution method. An outline of the steps:
as §2

The subject of assay [11] is Klebsiella pneumoniae. The assay can be described thus: Antibacterial activity against Klebsiella pneumoniae assessed as inhibition of bacterial growth after 24 hrs by microbroth dilution method. An outline of the steps:
as §1

Assay [12] deals with Staphylococcus aureus. The assay can be described thus: Potency index, ratio of norfloxacin MIC to compound MIC for antibacterial activity against Staphylococcus aureus incubated for 24 hrs by microbroth dilution method.

≈ marks a conversion by molar mass, not a printed value.

Take `CCc1nc2ccccc2n1Cc1cc(O)c2c(c1)C(=O)c1cccc(O)c1C2=O`: the MIC – broadly, the least concentration at which growth counts as inhibited – in assay [1] is 32 µg/mL (≈ 80.3 µM); in assay [2], 64 µg/mL (≈ 161 µM); in assay [3] it was 64 µg/mL (≈ 161 µM); in assay [4] it was 64 µg/mL (≈ 161 µM); in assay [5] it was 64 µg/mL (≈ 161 µM); in [6], 64 µg/mL (≈ 161 µM). The MIC is 128 µg/mL (≈ 321 µM) in [7]; 16 µg/mL (≈ 40.2 µM) in assay [8]; 64 µg/mL (≈ 161 µM) in [9]; 64 µg/mL (≈ 161 µM) in assay [10]; 64 µg/mL (≈ 161 µM) in [11].
Take `O=C1c2cccc(O)c2C(=O)c2c(O)cc(CSc3nnc[nH]3)cc21`: the minimal inhibitory concentration (MIC) in assay [1] came out at 64 µg/mL (≈ 181 µM); in [2], 64 µg/mL (≈ 181 µM); in [3], 32 µg/mL (≈ 90.6 µM); in assay [4], 16 µg/mL (≈ 45.3 µM); in [5], 128 µg/mL (≈ 362 µM); in assay [6], 64 µg/mL (≈ 181 µM). In addition, the MIC in assay [7] came out at 16 µg/mL (≈ 45.3 µM); in assay [8], 128 µg/mL (≈ 362 µM); in assay [9] it was 64 µg/mL (≈ 181 µM); in [10], 16 µg/mL (≈ 45.3 µM); in assay [11], 64 µg/mL (≈ 181 µM).
Turning to `O=C1c2cccc(O)c2C(=O)c2c(O)cc(Cn3cnc([N+](=O)[O-])c3)cc21`, the MIC in [1] stood at 32 µg/mL (≈ 87.6 µM); in [2], 64 µg/mL (≈ 175 µM); in [3], 64 µg/mL (≈ 175 µM); in assay [4], 16 µg/mL (≈ 43.8 µM); in [5], 64 µg/mL (≈ 175 µM); in [6] it was 32 µg/mL (≈ 87.6 µM). The MIC in assay [7] stood at 16 µg/mL (≈ 43.8 µM); in assay [8] it was 128 µg/mL (≈ 350 µM); in [9] it was 32 µg/mL (≈ 87.6 µM); in assay [10], 16 µg/mL (≈ 43.8 µM); in [11] it was 128 µg/mL (≈ 350 µM).
Take `Cn1ccnc1SCc1cc(O)c2c(c1)C(=O)c1cccc(O)c1C2=O`: the minimal inhibitory concentration (MIC) in [1] turned out to be 128 µg/mL (≈ 349 µM); in [2], 128 µg/mL (≈ 349 µM); in assay [3], 128 µg/mL (≈ 349 µM); in [4], 128 µg/mL (≈ 349 µM); in assay [5], 128 µg/mL (≈ 349 µM); in assay [6], 32 µg/mL (≈ 87.3 µM). Further, the MIC was found to be 256 µg/mL (≈ 699 µM) in [7]; 128 µg/mL (≈ 349 µM) in assay [8]; 64 µg/mL (≈ 175 µM) in assay [9]; 128 µg/mL (≈ 349 µM) in assay [10]; 128 µg/mL (≈ 349 µM) in assay [11].
On to `Cc1nnnn1Cc1cc(O)c2c(c1)C(=O)c1cccc(O)c1C2=O`, for which the MIC in assay [1] turned out to be 64 µg/mL (≈ 190 µM); in assay [2], 32 µg/mL (≈ 95.2 µM); in [3], 128 µg/mL (≈ 381 µM); in assay [4] it was 16 µg/mL (≈ 47.6 µM); in assay [5], 64 µg/mL (≈ 190 µM); in assay [6], 32 µg/mL (≈ 95.2 µM). Further, the MIC in [7] stood at 64 µg/mL (≈ 190 µM); in [8], 16 µg/mL (≈ 47.6 µM); in assay [9], 32 µg/mL (≈ 95.2 µM); in assay [10], 64 µg/mL (≈ 190 µM); in assay [11] it was 64 µg/mL (≈ 190 µM).
With `Cn1nnnc1SCc1cc(O)c2c(c1)C(=O)c1cccc(O)c1C2=O`, the MIC worked out at 64 µg/mL (≈ 174 µM) in assay [1]; 32 µg/mL (≈ 86.9 µM) in assay [2]; 64 µg/mL (≈ 174 µM) in assay [3]; 8 µg/mL (≈ 21.7 µM) in [4]; 128 µg/mL (≈ 347 µM) in assay [5]; 64 µg/mL (≈ 174 µM) in [6]. Moreover, the MIC was determined as 16 µg/mL (≈ 43.4 µM) in assay [7]; 128 µg/mL (≈ 347 µM) in assay [8]; 64 µg/mL (≈ 174 µM) in assay [9]; 32 µg/mL (≈ 86.9 µM) in [10]; 128 µg/mL (≈ 347 µM) in [11]. The Ratio in [12] is given as 2.
For the molecule `O=C1c2cccc(O)c2C(=O)c2c(O)cc(Cn3cnc4ccccc43)cc21`, the MIC in [1] came out at 16 µg/mL (≈ 43.2 µM); in [2], 32 µg/mL (≈ 86.4 µM); in assay [3] it was 64 µg/mL (≈ 173 µM); in assay [4], 32 µg/mL (≈ 86.4 µM); in assay [5] it was 32 µg/mL (≈ 86.4 µM); in [6], 32 µg/mL (≈ 86.4 µM). The MIC was determined as 8 µg/mL (≈ 21.6 µM) in assay [7]; 16 µg/mL (≈ 43.2 µM) in assay [8]; 32 µg/mL (≈ 86.4 µM) in assay [9]; 32 µg/mL (≈ 86.4 µM) in assay [10]; 64 µg/mL (≈ 173 µM) in [11].
Regarding `O=C1c2cccc(O)c2C(=O)c2c(O)cc(Cn3ccnc3[N+](=O)[O-])cc21`, the MIC in [1] worked out at 32 µg/mL (≈ 87.6 µM); in assay [2], 32 µg/mL (≈ 87.6 µM); in assay [3], 64 µg/mL (≈ 175 µM); in assay [4] it was 32 µg/mL (≈ 87.6 µM); in [5] it was 64 µg/mL (≈ 175 µM); in assay [6], 64 µg/mL (≈ 175 µM). The MIC in assay [7] came out at 32 µg/mL (≈ 87.6 µM); in assay [8], 32 µg/mL (≈ 87.6 µM); in assay [9], 64 µg/mL (≈ 175 µM); in assay [10], 32 µg/mL (≈ 87.6 µM); in assay [11], 64 µg/mL (≈ 175 µM).
